In ChEMBL document CHEMBL1135747, “Radiolabeling and in vivo behavior of copper-64-labeled cross-bridged cyclam ligands” (J Med Chem, 2002):

Legend:
[1] = Partition coefficient (logP); assay type: physicochemical; conditions: octanol/water
How it was run: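 Each ⁶⁴Cu complex was partitioned between octanol and water, shaken 1 h at room temperature, and 100 μL from each phase was counted. Log P is the log of the octanol/water count ratio, averaged over five samples.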

[2] = species on record: Rattus norvegicus; assay: Distribution in rat kidney 24 hr postinjection; assay type: ADME, organism-based; conditions: in vivo
How it was run: (§1)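 ⁶⁴Cu-labeled complexes, at NCA and CA levels, were diluted in saline and injected into mature female Sprague–Dawley rats (180–200 g; n = 4). Each rat received up to 0.2 mL carrying 22 μCi. Rats were sacrificed at set times after injection, including 24 h. Organs were excised, weighed and counted against a weighed, counted standard. Values are %ID/g and %ID/organ ± sd.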

[3] = species on record: Rattus norvegicus; assay: Distribution in rat blood after 24 hr postinjection; assay type: ADME, organism-based; conditions: in vivo; how it was run: as §1
[4] = species on record: Rattus norvegicus; assay: Distribution in rat liver after 24 hr postinjection; assay type: ADME, organism-based; conditions: in vivo; how it was run: as §1

## C1CNCCN2CCCNCCN(C1)CC2
[1]
  logP: -2.11

## CCN(CC)C(=O)CN1CCCN2CCN(CCCN(CC(=O)N(CC)CC)CC2)CC1
[1]
  logP: -1.95

## NC(=O)CCN1CCCN2CCN(CCC(N)=O)CCCN(CC1)CC2
[1]
  logP: -2.3

## Cu-1,4,8,11tetraaza-Cyclotetradecane-2,10-dione
[2]
  Biodistribution: 0.097
[3]
  Biodistribution: 0.23
[4]
  Biodistribution: 0.7

## Cu-(4,8,11-Tris-carboxymethyl-1,4,8,11tetraaza-cyclotetradec-1-yl)-acetic acid
[2]
  Biodistribution: 0.21
[3]
  Biodistribution: 0.21
[4]
  Biodistribution: 0.49
